# Experimental data taken from ChEMBL document CHEMBL1125502, “Structural requirements for neuropeptide Y18-36-evoked hypotension: a systematic study” (1992).
# Where a SMILES comes first, the peptide text is derived from it.
# System: Rattus norvegicus
# Test: Plasma histamine level of the peptide after intra arterial administration at time 5 min in rats
# Format: functional, organism-based
row,Structure (SMILES),Plasma histamine [ng/mL]
1,CC[C@H](C)[C@H](NC(=O)[C@H](Cc1ccc(O)cc1)NC(=O)[C@H](Cc1c[nH]cn1)NC(=O)[C@H](CCCN=C(N)N)NC(=O)[C@H](CC(C)C)NC(=O)[C@H](C)NC(=O)[C@H](CO)NC(=O)[C@H](Cc1ccc(O)cc1)NC(=O)[C@H](Cc1ccc(O)cc1)NC(=O)[C@H](CCCN=C(N)N)NC(=O)[C@H](C)NC(C)=O)C(=O)N[C@@H](CC(N)=O)C(=O)N[C@@H](CC(C)C)C(=O)N[C@H](C(=O)N[C@H](C(=O)N[C@@H](CCCN=C(N)N)C(=O)N[C@@H](CCC(N)=O)C(=O)N[C@@H](CCCN=C(N)N)C(=O)N[C@@H](Cc1ccc(O)cc1)C(N)=O)[C@@H](C)O)[C@@H](C)CC,31.1

# System: Rattus norvegicus
# Test: Plasma histamine level of the peptide after intra arterial administration at time 0 min in rats
# Format: functional, organism-based
row,Structure (SMILES),Plasma histamine [ng/mL]
1,CC[C@H](C)[C@H](NC(=O)[C@H](Cc1ccc(O)cc1)NC(=O)[C@H](Cc1c[nH]cn1)NC(=O)[C@H](CCCN=C(N)N)NC(=O)[C@H](CC(C)C)NC(=O)[C@H](C)NC(=O)[C@H](CO)NC(=O)[C@H](Cc1ccc(O)cc1)NC(=O)[C@H](Cc1ccc(O)cc1)NC(=O)[C@H](CCCN=C(N)N)NC(=O)[C@H](C)NC(C)=O)C(=O)N[C@@H](CC(N)=O)C(=O)N[C@@H](CC(C)C)C(=O)N[C@H](C(=O)N[C@H](C(=O)N[C@@H](CCCN=C(N)N)C(=O)N[C@@H](CCC(N)=O)C(=O)N[C@@H](CCCN=C(N)N)C(=O)N[C@@H](Cc1ccc(O)cc1)C(N)=O)[C@@H](C)O)[C@@H](C)CC,16

# System: Rattus norvegicus
# Test: Change in mean arterial pressure measured 5 min after intra arterial administration at 0.4 mg/kg to male rats.
# Format: functional, Artery
# Design: unit not given here
# How it was run: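 Conscious, freely moving male Sprague-Dawley rats (240–280 g) with arterial catheters; peptide in saline given IA as a 100-µL bolus (100 µg). MAP recorded by pressure transducer, calculated as [[…] + diastolic]. Baseline set by saline vehicle injection before dosing; change read 5 min post-dose relative to pre-dose control. Mean ± SEM, n ≥ 3.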
row,Structure (SMILES),Delta MAP
1,CC[C@H](C)[C@H](NC(=O)[C@H](Cc1ccc(O)cc1)NC(=O)[C@H](Cc1c[nH]cn1)NC(=O)[C@H](CCCN=C(N)N)NC(=O)[C@H](CC(C)C)NC(=O)[C@H](C)NC(=O)[C@H](CO)NC(=O)[C@H](Cc1ccc(O)cc1)NC(=O)[C@H](Cc1ccc(O)cc1)NC(=O)[C@H](CCCN=C(N)N)NC(=O)[C@H](C)N)C(=O)N[C@@H](CC(N)=O)C(=O)N[C@@H](CC(C)C)C(=O)N[C@H](C(=O)N[C@H](C(N)=O)[C@@H](C)O)[C@@H](C)CC (H-ARYYSALRHYINLIT-NH2),0
2,CC(C)C[C@H](NC(=O)[C@H](C)NC(=O)[C@H](CO)NC(=O)[C@H](Cc1ccc(O)cc1)NC(=O)[C@H](Cc1ccc(O)cc1)NC(=O)[C@H](CCCN=C(N)N)NC(=O)[C@H](C)N)C(=O)N[C@@H](CCCN=C(N)N)C(N)=O (H-ARYYSALR-NH2),4.67
3,CC(C)C[C@H](NC(=O)[C@H](C)NC(=O)[C@H](CO)NC(=O)[C@H](Cc1ccc(O)cc1)NC(=O)[C@H](Cc1ccc(O)cc1)NC(=O)[C@H](CCCN=C(N)N)NC(=O)[C@H](C)N)C(N)=O (H-ARYYSAL-NH2),3.33
4,CC[C@H](C)[C@H](NC(=O)[C@H](Cc1ccccc1)NC(=O)[C@H](Cc1c[nH]cn1)NC(=O)[C@H](CCCN=C(N)N)NC(=O)[C@H](CC(C)C)NC(=O)[C@H](C)NC(=O)[C@H](CO)NC(=O)[C@H](Cc1ccccc1)NC(=O)[C@H](Cc1ccccc1)NC(=O)[C@H](CCCN=C(N)N)NC(=O)[C@H](C)N)C(=O)N[C@@H](CC(N)=O)C(=O)N[C@@H](CC(C)C)C(=O)N[C@H](C(=O)N[C@H](C(=O)N[C@@H](CCCN=C(N)N)C(=O)N[C@@H](CCC(N)=O)C(=O)N[C@@H](CCCN=C(N)N)C(=O)N[C@@H](Cc1ccccc1)C(N)=O)[C@@H](C)O)[C@@H](C)CC (H-ARFFSALRHFINLITRQRF-NH2),12.33
5,CC[C@H](C)[C@H](NC(=O)[C@H](Cc1ccccc1)NC(=O)[C@H](Cc1c[nH]cn1)NC(=O)[C@H](CCCN=C(N)N)NC(=O)[C@H](CC(C)C)NC(=O)[C@H](C)NC(=O)[C@H](CO)NC(=O)[C@H](Cc1ccc(O)cc1)NC(=O)[C@H](Cc1ccccc1)NC(=O)[C@H](CCCN=C(N)N)NC(=O)[C@H](C)N)C(=O)N[C@@H](CC(N)=O)C(=O)N[C@@H](CC(C)C)C(=O)N[C@H](C(=O)N[C@H](C(=O)N[C@@H](CCCN=C(N)N)C(=O)N[C@@H](CCC(N)=O)C(=O)N[C@@H](CCCN=C(N)N)C(=O)N[C@@H](Cc1ccccc1)C(N)=O)[C@@H](C)O)[C@@H](C)CC (H-ARFYSALRHFINLITRQRF-NH2),3
6,CC(C)C[C@H](NC(=O)[C@H](C)NC(=O)[C@H](CO)NC(=O)[C@H](Cc1ccc(O)cc1)NC(=O)[C@H](Cc1ccc(O)cc1)NC(=O)[C@H](CCCN=C(N)N)NC(=O)[C@H](C)N)C(=O)N[C@@H](CCCN=C(N)N)C(=O)N[C@@H](Cc1c[nH]cn1)C(=O)N[C@@H](Cc1ccc(O)cc1)C(N)=O (H-ARYYSALRHY-NH2),-12
7,CC[C@H](C)[C@H](NC(=O)[C@H](Cc1ccc(O)cc1)NC(=O)[C@H](Cc1c[nH]cn1)NC(=O)[C@H](CCCN=C(N)N)NC(=O)[C@H](CC(C)C)NC(=O)[C@H](C)NC(=O)[C@H](CO)NC(=O)[C@H](Cc1ccc(O)cc1)NC(=O)[C@H](Cc1ccc(O)cc1)NC(=O)[C@H](CCCN=C(N)N)NC(=O)[C@H](C)NC(C)=O)C(=O)N[C@@H](CC(N)=O)C(=O)N[C@@H](CC(C)C)C(=O)N[C@H](C(=O)N[C@H](C(=O)N[C@@H](CCCN=C(N)N)C(=O)N[C@@H](CCC(N)=O)C(=O)N[C@@H](CCCN=C(N)N)C(=O)N[C@@H](Cc1ccc(O)cc1)C(N)=O)[C@@H](C)O)[C@@H](C)CC,12
8,CC[C@H](C)[C@H](NC(=O)[C@H](Cc1ccccc1)NC(=O)[C@H](Cc1c[nH]cn1)NC(=O)[C@H](CCCN=C(N)N)NC(=O)[C@H](CC(C)C)NC(=O)[C@H](C)NC(=O)[C@H](CO)NC(=O)[C@H](Cc1ccc(O)cc1)NC(=O)[C@H](Cc1ccc(O)cc1)NC(=O)[C@H](CCCN=C(N)N)NC(=O)[C@H](C)N)C(=O)N[C@@H](CC(N)=O)C(=O)N[C@@H](CC(C)C)C(=O)N[C@H](C(=O)N[C@H](C(=O)N[C@@H](CCCN=C(N)N)C(=O)N[C@@H](CCC(N)=O)C(=O)N[C@@H](CCCN=C(N)N)C(=O)N[C@@H](Cc1ccccc1)C(N)=O)[C@@H](C)O)[C@@H](C)CC (H-ARYYSALRHFINLITRQRF-NH2),-6
9,CC[C@H](C)[C@H](NC(=O)[C@H](Cc1ccccc1)NC(=O)[C@H](Cc1c[nH]cn1)NC(=O)[C@H](CCCN=C(N)N)NC(=O)[C@H](CC(C)C)NC(=O)[C@H](C)NC(=O)[C@H](CO)NC(=O)[C@H](Cc1ccccc1)NC(=O)[C@H](Cc1ccc(O)cc1)NC(=O)[C@H](CCCN=C(N)N)NC(=O)[C@H](C)N)C(=O)N[C@@H](CC(N)=O)C(=O)N[C@@H](CC(C)C)C(=O)N[C@H](C(=O)N[C@H](C(=O)N[C@@H](CCCN=C(N)N)C(=O)N[C@@H](CCC(N)=O)C(=O)N[C@@H](CCCN=C(N)N)C(=O)N[C@@H](Cc1ccccc1)C(N)=O)[C@@H](C)O)[C@@H](C)CC (H-ARYFSALRHFINLITRQRF-NH2),7.66
10,CC[C@H](C)[C@H](NC(=O)[C@H](Cc1ccc(O)cc1)NC(=O)[C@H](Cc1c[nH]cn1)NC(=O)[C@H](CCCN=C(N)N)NC(=O)[C@H](CC(C)C)NC(=O)[C@H](C)NC(=O)[C@H](CO)NC(=O)[C@H](Cc1ccc(O)cc1)NC(=O)[C@H](Cc1ccc(O)cc1)NC(=O)[C@H](CCCN=C(N)N)NC(=O)[C@H](C)N)C(=O)N[C@@H](CC(N)=O)C(=O)N[C@@H](CC(C)C)C(=O)N[C@H](C(=O)N[C@H](C(=O)N[C@@H](CCCN=C(N)N)C(=O)N[C@@H](CCC(N)=O)C(=O)N[C@@H](CCCN=C(N)N)C(=O)N[C@@H](Cc1ccc(O)cc1)C(=O)O)[C@@H](C)O)[C@@H](C)CC,-4.75
11,CC[C@H](C)[C@H](NC(=O)[C@H](Cc1ccc(O)cc1)NC(=O)[C@H](Cc1c[nH]cn1)NC(=O)[C@H](CCCN=C(N)N)NC(=O)[C@H](CC(C)C)NC(=O)[C@H](C)NC(=O)[C@H](CO)NC(=O)[C@H](Cc1ccc(O)cc1)NC(=O)[C@H](Cc1ccc(O)cc1)NC(=O)[C@H](CCCN=C(N)N)NC(=O)[C@H](C)N)C(=O)N[C@@H](CC(N)=O)C(=O)N[C@@H](CC(C)C)C(=O)N[C@H](C(=O)N[C@H](C(=O)N[C@@H](CCCN=C(N)N)C(=O)N[C@@H](CCC(N)=O)C(=O)N[C@@H](CCCN=C(N)N)C(=O)N[C@@H](Cc1ccc(O)cc1)C(=O)N[C@@H](Cc1ccc(O)cc1)C(=O)O)[C@@H](C)O)[C@@H](C)CC,-8.35
